For 7 compounds, IC50 results are on record in PubChem BioAssay AID623918 (The Scripps Research Institute Molecular Screening Center, 2012).

In this test the test system is E. coli V66 Hfr conjugation, recombinant frequency by colony plating. The test can be described thus: inhibitors of RecBCD-driven recombination, late-stage follow-up, counter-screen for AddAB inhibitor project, colony formation, V66 E. coli, provider lab (AID 623918). In outline: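 Test system – E. coli F- recipient by Hfr donor mating · Reagent – Hfr donor, 1:10 donor to recipient · Compound – 5 doses, 0.03–100 µM · Timing – 1 h recipient growth, 30 min mating, 1.5 h compound exposure · Technique – colony counting after differential plating for His+ StrR recombinants, viability on non-selective plates · Controls – DMSO-only culture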

As usually defined, the IC50 is the concentration at which inhibition is half-maximal. Turning to `CCn1cc(C(=O)O)c(=O)c2cc(F)c(N3CCN(C(=S)Nc4cccc(C(F)(F)F)c4)CC3)cc21`, the IC50 is < 1000 nM.
With `CCn1cc(C(=O)O)c(=O)c2cnc(N3CCN(C(=S)Nc4ccccc4C(F)(F)F)CC3)nc21` the figure was < 1000 nM; with `O=C(NCc1cccnc1)c1ccc([N+](=O)[O-])o1`, < 100 nM; with `O=C(Nc1ncccn1)c1ccc([N+](=O)[O-])o1`, 30 nM.
For `CCn1cc(C(=O)O)c(=O)c2cnc(N3CCN(C(=S)Nc4cccc(C(F)(F)F)c4)CC3)nc21` the value was 100 nM; for `C=CCn1c(Sc2ncc([N+](=O)[O-])s2)n[nH]c1=O`, < 1000 nM; for `CCn1cc(C(=O)O)c(=O)c2cnc(N3CCNCC3)nc21`, < 100 nM.
